What was measured:
Ferrous ion = assay: Ferrous ion
Method in brief: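 FeCl2 (0.6 mM stock) added to the test compound solution; iron complex formation measured spectrophotometrically at 522 nm. Chelated Fe2+ % = (1 − As/Ac) × 100, where Ac is the control absorbance. IC50 came from a plot of % against concentration. Triplicate, mean ± SD.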

Fe3+ reducing ability = conditions: for Fe^3+ reducing (absorbance): 20 μg/mL, absorbance at 700 nm
Cu2+ reducing ability = conditions: for Cu^2+ reducing (absorbance): 20 μg/mL, absorbance at 450 nm; for Cu^2+ ions reducing ability (absorbance): running text: at 30 μg/mL concentration, 450 nm
Method in brief: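 CUPRAC assay: CuCl2 (10 mM stock), neocuproine (7.5 mM stock) and 1.0 M acetate buffer were added to the test compound (10−30 μg/mL). The mixture was made up with deionized water, tubes were closed and left at room temperature, and absorbance was read at 450 nm. Higher absorbance means greater reducing ability. Triplicate runs, mean ± SD.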

[1] = Fe3+-TPTZ reducing ability; conditions: for Fe^3+-TPTZ reducing (absorbance): 20 μg/mL, absorbance at 593 nm
DPPH radical scavenging = assay: DPPH radical scavenging
Method in brief: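 Ethanolic DPPH (0.1 mM stock) added to the test compound in ethanol (10−30 μg/mL). Incubated 30 min in the dark, absorbance read at 517 nm. Scavenging % = (1 − As/Ac) × 100. IC50 was obtained by plotting % against concentration. Triplicate analyses, mean ± SD.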

[2] = ABTS radical cation scavenging
Method in brief: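 Radical cation generated from 2.0 mM ABTS in deionized water with 2.3 mM K2S2O8, then diluted with pH 7.4 buffer to absorbance 0.750 ± 0.025. Test compound (10−30 μg/mL) mixed with the radical solution; residual absorbance read at 734 nm. Scavenging % = (1 − As/Ac) × 100. IC50 was taken from a plot of % against concentration. Triplicate runs, mean ± SD.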

[3] = DMPD radical cation scavenging
Method in brief: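 DMPD solution (0.1 M stock) added to 0.1 M acetate buffer, pH 5.3, containing the test compound (10−30 μg/mL). FeCl3 (50 mM stock) was then added and absorbance measured at 505 nm. Scavenging % = (1 − As/Ac) × 100. IC50 was read from a plot of % against concentration. Triplicate, mean ± SD.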

[4] = Superoxide anion radical scavenging
Method in brief: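 Superoxide generated in a methionine–riboflavin system under illumination and detected by NBT reduction at 560 nm. Scavenging % = (1 − As/Ac) × 100 against a compound-free control. IC50 was estimated from a plot of % against test compound concentration. Triplicate, mean ± SD.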

[5] = molecular target: acetylcholinesterase (AChE) (Electrophorus electricus, UniProt O42275); assay: AChE inhibition; type: biochemical, Electric eel
Sequence of acetylcholinesterase (AChE) (O42275 24-633): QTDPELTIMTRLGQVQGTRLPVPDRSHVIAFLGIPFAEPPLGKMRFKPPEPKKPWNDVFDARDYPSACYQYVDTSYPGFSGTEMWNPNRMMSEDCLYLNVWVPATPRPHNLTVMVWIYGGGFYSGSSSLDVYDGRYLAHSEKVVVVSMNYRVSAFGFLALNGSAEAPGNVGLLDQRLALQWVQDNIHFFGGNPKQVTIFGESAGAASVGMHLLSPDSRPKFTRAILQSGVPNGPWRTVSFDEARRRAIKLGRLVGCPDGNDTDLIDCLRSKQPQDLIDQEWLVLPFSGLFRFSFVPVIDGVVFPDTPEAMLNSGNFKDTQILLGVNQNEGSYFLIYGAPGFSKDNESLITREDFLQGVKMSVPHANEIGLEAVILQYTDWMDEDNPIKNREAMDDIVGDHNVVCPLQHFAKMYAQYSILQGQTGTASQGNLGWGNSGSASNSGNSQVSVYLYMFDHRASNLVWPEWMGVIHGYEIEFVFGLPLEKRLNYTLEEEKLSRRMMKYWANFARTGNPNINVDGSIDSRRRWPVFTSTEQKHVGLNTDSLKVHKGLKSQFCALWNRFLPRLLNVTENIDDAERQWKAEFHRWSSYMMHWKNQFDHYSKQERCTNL

[6] = molecular target: butyrylcholinesterase (BChE) (Equus caballus, UniProt P81908); assay: biochemical; parameters: species or system equine
Sequence of butyrylcholinesterase (BChE) (P81908 whole entry): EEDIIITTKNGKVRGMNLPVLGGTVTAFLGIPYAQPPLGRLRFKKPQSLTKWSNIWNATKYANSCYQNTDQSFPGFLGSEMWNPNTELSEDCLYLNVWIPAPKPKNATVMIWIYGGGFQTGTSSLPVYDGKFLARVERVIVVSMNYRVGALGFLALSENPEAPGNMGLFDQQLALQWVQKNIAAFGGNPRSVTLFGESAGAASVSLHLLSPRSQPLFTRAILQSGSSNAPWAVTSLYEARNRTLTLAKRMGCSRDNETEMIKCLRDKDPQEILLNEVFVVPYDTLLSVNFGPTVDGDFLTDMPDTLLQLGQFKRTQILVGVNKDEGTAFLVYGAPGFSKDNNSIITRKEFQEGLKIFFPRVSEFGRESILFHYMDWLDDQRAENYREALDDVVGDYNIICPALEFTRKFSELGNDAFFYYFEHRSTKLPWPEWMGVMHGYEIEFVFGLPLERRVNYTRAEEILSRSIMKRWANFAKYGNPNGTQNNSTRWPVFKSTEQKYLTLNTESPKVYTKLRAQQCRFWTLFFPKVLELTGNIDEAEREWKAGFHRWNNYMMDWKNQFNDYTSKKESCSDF

Metal chelating (Fe^2+) IC50 (Ferrous ion) [mg/L]	DPPH· scavenging IC50 (DPPH radical scavenging) [mg/L]	ABTS^•+ scavenging IC50 [2] [mg/L]	O2^•− scavenging IC50 [4] [mg/L]	Compound	Fe^3+ reducing (absorbance) (Fe3+ reducing ability)	Cu^2+ reducing (absorbance) (Cu2+ reducing ability)	Cu^2+ ions reducing ability (absorbance) (Cu2+ reducing ability)	Fe^3+-TPTZ reducing (absorbance) [1]	DMPD^•+ scavenging IC50 [3] [mg/L]	Fe^3+ reducing ability (absorbance) (Fe3+ reducing ability; concentration not given, 700 nm)	FRAP effects (absorbance) ([1]; concentration not given, 593 nm)	IC50 [5] [nM]	Ki [5] [nM]	IC50 [6] [nM]	DMPD^•+ scavenging activity [3]
6.24	–	–	–	O=C(O)CN(CCN(CC(=O)O)CC(=O)O)CC(=O)O [EDTA]	–	–	–	–	–	–	–	–	–	–	–
8.05	8.01	4.30	30.13	Cc1c(C)c2c(c(C)c1O)CCC(C)(C(=O)O)O2 (stereo not drawn) [Trolox, trolox]	1.148	0.825	0.825	1.973	22.35	–	–	–	–	–	–
27.72	9.76	5.02	21.01	Cc1c(C)c2c(c(C)c1O)CC[C@@](C)(CCC[C@H](C)CCC[C@H](C)CCCC(C)C)O2 [α-Tocopherol, α-tocopherol]	0.802	0.564	0.564	1.473	–	–	–	–	–	–	did not demonstrate scavenging activity

Compound	Metal chelating (Fe^2+) IC50 (Ferrous ion) [mg/L]	DPPH· scavenging IC50 (DPPH radical scavenging) [mg/L]	ABTS^•+ scavenging IC50 [2] [mg/L]	O2^•− scavenging IC50 [4] [mg/L]	Fe^3+ reducing (absorbance) (Fe3+ reducing ability)	Cu^2+ reducing (absorbance) (Cu2+ reducing ability)	Cu^2+ ions reducing ability (absorbance) (Cu2+ reducing ability)	Fe^3+-TPTZ reducing (absorbance) [1]	DMPD^•+ scavenging IC50 [3] [mg/L]	Fe^3+ reducing ability (absorbance) (Fe3+ reducing ability; concentration not given, 700 nm)	FRAP effects (absorbance) ([1]; concentration not given, 593 nm)	IC50 [5] [nM]	Ki [5] [nM]	IC50 [6] [nM]	DMPD^•+ scavenging activity [3]
CC(=O)c1c(O)c(C)c(O)c2c1OC1=CC(=O)C(C(C)=O)C(=O)C12C (stereo not drawn) [Usnic acid]	18.68	49.50	10.41	20.38	0.278	0.277	0.277	1.293	33.00	0.278	1.293	1.27	0.239	3.4	–
